Reference: ChEMBL document CHEMBL1629601, “In vitro susceptibility of field isolates of Leishmania donovani to Miltefosine and amphotericin B: correlation with sodium antimony gluconate susceptibility and implications for treatment in areas of endemicity” (2009)
In brackets after ≈: the same amount, converted by molar mass.

Assays:
Format in all cases: functional
[1] = test system: Leishmania donovani; experiment: Antimicrobial activity against Leishmania donovani K59M20 promastigote; details: read-out: ED50 (the source's name)
[2] = test system: Leishmania donovani; experiment: Antimicrobial activity against Leishmania donovani K80 promastigote; details: read-out: ED50 (the source's name)
[3] = test system: Leishmania donovani; experiment: Antimicrobial activity against Leishmania donovani K435 promastigote; details: read-out: ED50 (the source's name)
[4] = test system: Leishmania donovani; experiment: Antimicrobial activity against Leishmania donovani K516 promastigote; details: read-out: ED50 (the source's name)
[5] = test system: Leishmania donovani; experiment: Decrease in LdMT gene expression in Leishmania donovani K192 by RT-PCR method
Outline: (§1)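 VL field isolates of L. donovani. Transcript levels of LdMT or LdRos3 were measured by real-time RT-PCR with SYBR green and analysed by the 2−ΔΔCt method. The expression index is the ratio of gene expression to that of the standard L. donovani strain LdAG83, and a decrease is relative to LdAG83. Values are means of three independent experiments.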

[6] = test system: Leishmania donovani; experiment: Decrease in LdMT gene expression in Leishmania donovani K429 by RT-PCR method; outline: as §1
[7] = test system: Leishmania donovani; experiment: Decrease in LdRoS3 gene expression in Leishmania donovani K429 by RT-PCR method; outline: as §1
[8] = test system: Leishmania donovani; experiment: Decrease in LdMT gene expression in Leishmania donovani K132 by RT-PCR method
Outline: (§2)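 LdMT transcript levels were measured by real-time RT-PCR with SYBR green and analysed by the 2−ΔΔCt method. They are expressed as an expression index, the ratio relative to reference strain LdAG83, and are the mean of three independent experiments.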

[9] = test system: Leishmania donovani; experiment: Decrease in LdRoS3 gene expression in Leishmania donovani K417M20 by RT-PCR method
Outline: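 MIL-resistant M20 parasites were generated by raising the MIL concentration stepwise up to 20 μg/ml. LdMT or LdRos3 expression was quantified by real-time RT-PCR (SYBR green, 2−ΔΔCt method) and reported as an expression index, the ratio to the standard strain LdAG83. A decrease is relative to LdAG83. Values are means of three independent experiments.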

[10] = test system: Leishmania donovani; experiment: Antimicrobial activity against Leishmania donovani K192 amastigote; details: read-out: ED50 (the source's name)
[11] = test system: Leishmania donovani; experiment: Decrease in LdMT gene expression in Leishmania donovani K516 by RT-PCR method; outline: as §1
[12] = test system: Leishmania donovani; experiment: Antimicrobial activity against Leishmania donovani K111 promastigote; details: read-out: ED50 (the source's name)
[13] = test system: Leishmania donovani; experiment: Antimicrobial activity against Leishmania donovani K135 amastigote; details: read-out: ED50 (the source's name)
[14] = test system: Leishmania donovani; experiment: Decrease in LdMT gene expression in Leishmania donovani K435 by RT-PCR method; outline: as §1
[15] = test system: Leishmania donovani; experiment: Decrease in LdMT gene expression in Leishmania donovani K216 by RT-PCR method; outline: as §1
[16] = test system: Leishmania donovani; experiment: Antimicrobial activity against Leishmania donovani K131 amastigote; details: read-out: ED50 (the source's name)
[17] = test system: Leishmania donovani; experiment: Antimicrobial activity against Leishmania donovani K59 amastigote; details: read-out: ED50 (the source's name)
[18] = test system: Leishmania donovani; experiment: Decrease in LdRoS3 gene expression in Leishmania donovani K216 by RT-PCR method; outline: as §1
[19] = test system: Leishmania donovani; experiment: Decrease in LdRoS3 gene expression in Leishmania donovani K133 by RT-PCR method; outline: as §1
[20] = test system: Leishmania donovani; experiment: Decrease in LdMT gene expression in Leishmania donovani K133 by RT-PCR method; outline: as §2
[21] = test system: Leishmania donovani; experiment: Antimicrobial activity against Leishmania donovani K216 amastigote; details: read-out: ED50 (the source's name)
[22] = test system: Leishmania donovani; experiment: Antimicrobial activity against Leishmania donovani K149 promastigote; details: read-out: ED50 (the source's name)
[23] = test system: Leishmania donovani; experiment: Decrease in LdRoS3 gene expression in Leishmania donovani K111 by RT-PCR method; outline: as §1
[24] = test system: Leishmania donovani; experiment: Antimicrobial activity against Leishmania donovani LdAG83 promastigote; details: read-out: ED50 (the source's name)
[25] = test system: Leishmania donovani; experiment: Decrease in LdMT gene expression in Leishmania donovani K135 by RT-PCR method; outline: as §2
[26] = test system: Leishmania donovani; experiment: Decrease in LdRoS3 gene expression in Leishmania donovani K498 by RT-PCR method; outline: as §1
[27] = test system: Leishmania donovani; experiment: Antimicrobial activity against Leishmania donovani K192 promastigote; details: read-out: ED50 (the source's name)
[28] = test system: Leishmania donovani; experiment: Antimicrobial activity against Leishmania donovani K131 promastigote; details: read-out: ED50 (the source's name)
[29] = test system: Leishmania donovani; experiment: Decrease in LdRoS3 gene expression in Leishmania donovani K59 by RT-PCR method; outline: as §1
[30] = test system: Leishmania donovani; experiment: Decrease in LdRoS3 gene expression in Leishmania donovani K149 by RT-PCR method; outline: as §1
[31] = test system: Leishmania donovani; experiment: Antimicrobial activity against Leishmania donovani K481 promastigote; details: read-out: ED50 (the source's name)
[32] = test system: Leishmania donovani; experiment: Decrease in LdRoS3 gene expression in Leishmania donovani K131 by RT-PCR method; outline: as §1
[33] = test system: Leishmania donovani; experiment: Antimicrobial activity against Leishmania donovani K251 promastigote; details: read-out: ED50 (the source's name)
[34] = test system: Leishmania donovani; experiment: Antimicrobial activity against Leishmania donovani LdAG83 amastigote; details: read-out: ED50 (the source's name)
[35] = test system: Leishmania donovani; experiment: Decrease in LdMT gene expression in Leishmania donovani K131 by RT-PCR method; outline: as §2
[36] = test system: Leishmania donovani; experiment: Antimicrobial activity against Leishmania donovani K59 promastigote; details: read-out: ED50 (the source's name)
[37] = test system: Leishmania donovani; experiment: Decrease in LdRoS3 gene expression in Leishmania donovani K435 by RT-PCR method; outline: as §1
[38] = test system: Leishmania donovani; experiment: Antimicrobial activity against Leishmania donovani K251 amastigote; details: read-out: ED50 (the source's name)
[39] = test system: Leishmania donovani; experiment: Antimicrobial activity against Leishmania donovani K133 promastigote; details: read-out: ED50 (the source's name)
[40] = test system: Leishmania donovani; experiment: Antimicrobial activity against Leishmania donovani K59M20 amastigote; details: read-out: ED50 (the source's name)
[41] = test system: Leishmania donovani; experiment: Decrease in LdRoS3 gene expression in Leishmania donovani K417 by RT-PCR method; outline: as §1

EC50 [1]: > 15 µg/mL | EC50 [2]: 1.58 µg/mL (≈ 3.88 µM) | EC50 [3]: 1.16 µg/mL (≈ 2.85 µM) | EC50 [4]: 1.62 µg/mL (≈ 3.97 µM) | EC50 [10]: 1.99 µg/mL (≈ 4.88 µM) | EC50 [12]: 0.47 µg/mL (≈ 1.15 µM) | EC50 [13]: 0.72 µg/mL (≈ 1.77 µM) | EC50 [16]: 0.51 µg/mL (≈ 1.25 µM) | EC50 [17]: 1.86 µg/mL (≈ 4.56 µM) | EC50 [21]: 0.91 µg/mL (≈ 2.23 µM) | EC50 [22]: 1.56 µg/mL (≈ 3.83 µM) | EC50 [24]: 1.05 µg/mL (≈ 2.58 µM) | EC50 [27]: 1.91 µg/mL (≈ 4.69 µM) | EC50 [28]: 0.63 µg/mL (≈ 1.55 µM) | EC50 [31]: 1.9 µg/mL (≈ 4.66 µM) | EC50 [33]: 0.4 µg/mL (≈ 0.981 µM) | EC50 [34]: 0.85 µg/mL (≈ 2.09 µM) | EC50 [36]: 1.19 µg/mL (≈ 2.92 µM) | EC50 [38]: 1.59 µg/mL (≈ 3.9 µM) | EC50 [39]: 0.83 µg/mL (≈ 2.04 µM) | EC50 [40]: > 15 µg/mL
Compound: CCCCCCCCCCCCCCCCOP(=O)([O-])OCC[N+](C)(C)C [MILTEFOSINE]
fold change (FC) [5]: 0.23 | fold change (FC) [6]: 1.26 | fold change (FC) [7]: 8.85 | fold change (FC) [8]: 5.5 | fold change (FC) [9]: 100 | fold change (FC) [11]: 8 | fold change (FC) [14]: 2.67 | fold change (FC) [15]: 1.4 | fold change (FC) [18]: 9.43 | fold change (FC) [19]: 4.52 | fold change (FC) [20]: 1.5 | fold change (FC) [23]: 5.26 | fold change (FC) [25]: 2.86 | fold change (FC) [26]: 7.63 | fold change (FC) [29]: 4.06 | fold change (FC) [30]: 7.69 | fold change (FC) [32]: 11.1 | fold change (FC) [35]: 2.43 | fold change (FC) [37]: 4.76 | fold change (FC) [41]: 5.02
